From ChEMBL document CHEMBL1909500, “Synthesis and in vitro anticancer activity of 6,7-methylenedioxy (or 5-hydroxy-6-methoxy)-2-(substituted selenophenyl)quinolin-4-one analogs” (Eur J Med Chem, 2011)
Calls of active or inactive are those of the source. No cut-off for these calls is given here.

How the values were obtained:
HL-60 [1] = assay: Induction of cell cycle arrest at G2/M phase in human HL60 cells assessed as increase in cyclin B1 expression at 0.1 to 1.0 uM after 24 hrs by Western blot analysis; assay type: functional, cell-based
Procedure, shortened: (§1)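 HL-60 cells at 2 × 10⁵/mL were exposed to the indicated concentrations for 24 h, washed in PBS and lysed for total protein. Immunoblots used HRP-linked secondary antibodies with ECL detection. Cyclin B1, CDK1, caspase-3 (17 kDa active form) and PARP (85 kDa fragment) were quantified and normalised to β-actin.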

HL-60 [2] = assay: Induction of cell cycle arrest at G2/M phase in human HL60 cells assessed as decrease in cyclin B1 expression at 0.1 to 1.0 uM after 24 hrs by Western blot analysis; assay type: functional, cell-based; procedure, shortened: as §1
HL-60 [3] = assay: Cytotoxicity against human HL60 cells after 48 hrs by MTT assay; assay type: functional, cell-based; settings: HL-60, 48 h
Procedure, shortened: (§2)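 H460 or HL-60 cells were exposed to vehicle or compound for 48 h. Growth was read by MTT reduction at 570 nm, and IC50 was calculated.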

[4] = Cytotoxicity against human Hep3B cells after 48 hrs by MTT assay; assay type: functional, cell-based, Hep 3B2
Procedure, shortened: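 Hep 3B (hepatoma) or Detroit 551 (normal skin) cells, grown at 37 °C and 5% CO₂ in DMEM with 10% FBS, penicillin/streptomycin and 1% L-glutamine, were used in log phase. Cells were exposed to vehicle or compound for 48 h. Growth was read by MTT reduction at 570 nm, and IC50 was calculated.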

NCI-H460 = assay: Cytotoxicity against human H460 cells after 48 hrs by MTT assay; assay type: functional, cell-based; settings: NCI-H460, 48 h; procedure, shortened: as §2
A549 = assay: Anticancer activity against human A549 cells after 48 hrs by MTT assay; assay type: functional; settings: A549, 48 h
HOP-62 = assay: Anticancer activity against human HOP62 cells after 48 hrs by MTT assay; assay type: functional; settings: HOP-62, 48 h
NCI-H23 = assay: Anticancer activity against human NCI-H23 cells after 48 hrs by MTT assay; assay type: functional; settings: NCI-H23, 48 h
HCT-116 = assay: Anticancer activity against human HCT116 cells after 48 hrs by MTT assay; assay type: functional; settings: HCT-116, 48 h
HCT-15 = assay: Anticancer activity against human HCT15 cells after 48 hrs by MTT assay; assay type: functional; settings: HCT-15, 48 h
HT-29 = assay: Anticancer activity against human HT-29 cells after 48 hrs by MTT assay; assay type: functional; settings: HT-29, 48 h
SNB-19 = assay: Anticancer activity against human SNB19 cells after 48 hrs by MTT assay; assay type: functional; settings: SNB-19, 48 h
Malme-3M = assay: Anticancer activity against human MALME-3M cells after 48 hrs by MTT assay; assay type: functional
MDA-MB-435 = assay: Anticancer activity against human MDA-MB-435 cells after 48 hrs by MTT assay; assay type: functional; settings: MDA-MB-435, 48 h
SK-MEL-2 = assay: Anticancer activity against human SK-MEL-2 cells after 48 hrs by MTT assay; assay type: functional; settings: SK-MEL-2, 48 h
SK-MEL-5 = assay: Anticancer activity against human SK-MEL-5 cells after 48 hrs by MTT assay; assay type: functional; settings: SK-MEL-5, 48 h
IGROV-1 = assay: Anticancer activity against human IGROV1 cells after 48 hrs by MTT assay; assay type: functional; settings: IGROV-1, 48 h
OVCAR-3 = assay: Anticancer activity against human OVCAR3 cells after 48 hrs by MTT assay; assay type: functional; settings: OVCAR-3, 48 h
OVCAR-4 = assay: Anticancer activity against human OVCAR4 cells after 48 hrs by MTT assay; assay type: functional; settings: OVCAR-4, 48 h
OVCAR-5 = assay: Anticancer activity against human OVCAR5 cells after 48 hrs by MTT assay; assay type: functional; settings: OVCAR-5, 48 h
NCI/ADR-RES = assay: Anticancer activity against human NCI/ADR-RES cells after 48 hrs by MTT assay; assay type: functional
RXF 393 = assay: Anticancer activity against human RXF393 cells after 48 hrs by MTT assay; assay type: functional; settings: RXF 393, 48 h
SN12C = assay: Anticancer activity against human SN12C cells after 48 hrs by MTT assay; assay type: functional
HL-60 [5] = assay: Induction of apoptosis in human HL60 cells assessed as PARP cleavage at 0.1 to 1.0 uM after 24 hrs by Western blot analysis; assay type: functional, cell-based; procedure, shortened: as §1
HL-60 [6] = assay: Growth inhibition of human HL60 cells after 24 to 48 hrs by trypan blue exclusion assay; assay type: functional, cell-based
Procedure, shortened: (§3)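 HL-60 cells were given the indicated concentrations for 24 h and 48 h. Viable cells were counted by trypan blue exclusion. Values are mean ± SD of four independent experiments.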

HL-60 [7] = assay: Growth inhibition of human HL60 cells at 0.1 to 1 uM by trypan blue exclusion assay; assay type: functional, cell-based; settings: TDE = time-dependent effect; procedure, shortened: as §3
HL-60 [8] = assay: Induction of apoptosis in human HL60 cells assessed as cell shrinkage at 1 uM after 24 hrs; assay type: functional, cell-based
Procedure, shortened: (§4)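 HL-60 cells were exposed to 1 μM for 24 h. Apoptotic morphology, scored as cell shrinkage and apoptotic bodies, was examined by microscopy at 200×.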

HL-60 [9] = assay: Induction of apoptosis in human HL60 cells assessed as formation of apoptotic bodies at 1 uM after 24 hrs; assay type: functional, cell-based; procedure, shortened: as §4
HL-60 [10] = assay: Cell cycle arrest in human HL60 assessed as cell accumulation in G0/G1 phase at 1 uM after 24 hrs by propidium iodide staining-based flow cytometric analysis; assay type: functional
Procedure, shortened: (§5)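 HL-60 cells were preincubated for 3 h with or without the pan-caspase inhibitor z-VAD-fmk, then co-exposed to compound at 1 μM for 24 h. Cells were washed in PBS and fixed overnight in ice-cold 70% ethanol at −20 °C. They were stained for 30 min in the dark with propidium iodide 4 μg/mL, 0.1 mg/ml RNase and 1% Triton X-100. DNA content was read on a FACScan flow cytometer.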

HL-60 [11] = assay: Cell cycle arrest in human HL60 assessed as cell accumulation in S phase at 1 uM after 24 hrs by propidium iodide staining-based flow cytometric analysis; assay type: functional; procedure, shortened: as §5
[12] = read-out: pLC50 (the source's name) (converted)

SMILES: Cc1ccc(-c2cc(=O)c3cc4c(cc3[nH]2)OCO4)[se]1
- Activity (HL-60 [1]): Active
- Activity (HL-60 [2]): Active
- IC50 (HL-60 [3]): 0.3 µM
- IC50 [4]: 0.2 µM
- IC50 (NCI-H460): 0.4 µM
- GI50 (A549): 0.245 µM
- CC50 (A549; [12]): > 100 µM
- TGI (A549; read-out: pTGI (converted)): 0.646 µM
- GI50 (HOP-62): 0.562 µM
- CC50 (HOP-62; [12]): > 100 µM
- TGI (HOP-62; read-out: pTGI): > 100 µM
- GI50 (NCI-H23): 0.741 µM
- CC50 (NCI-H23; [12]): > 100 µM
- TGI (NCI-H23; read-out: pTGI): > 100 µM
- GI50 (HCT-116): 0.288 µM
- CC50 (HCT-116; [12]): > 100 µM
- TGI (HCT-116; read-out: pTGI): > 100 µM
- GI50 (HCT-15): 0.339 µM
- CC50 (HCT-15; [12]): > 100 µM
- TGI (HCT-15; read-out: pTGI): > 100 µM
- GI50 (HT-29): 0.269 µM
- CC50 (HT-29; [12]): > 100 µM
- TGI (HT-29; read-out: pTGI): > 100 µM
- GI50 (SNB-19): 0.389 µM
- CC50 (SNB-19; [12]): > 100 µM
- TGI (SNB-19; read-out: pTGI): > 100 µM
- GI50 (Malme-3M): 0.427 µM
- CC50 (Malme-3M; [12]): > 100 µM
- TGI (Malme-3M; read-out: pTGI): > 100 µM
- GI50 (MDA-MB-435): 0.0525 µM
- CC50 (MDA-MB-435; [12]): > 100 µM
- TGI (MDA-MB-435; read-out: pTGI (converted)): 0.427 µM
- GI50 (SK-MEL-2): 0.11 µM
- CC50 (SK-MEL-2; [12]): > 100 µM
- TGI (SK-MEL-2; read-out: pTGI (converted)): 0.525 µM
- GI50 (SK-MEL-5): 0.309 µM
- GI50 (IGROV-1): 0.145 µM
- CC50 (IGROV-1; [12]): > 100 µM
- TGI (IGROV-1; read-out: pTGI (converted)): 0.457 µM
- GI50 (OVCAR-3): 0.24 µM
- TGI (OVCAR-3; read-out: pTGI (converted)): 0.457 µM
- GI50 (OVCAR-4): 0.575 µM
- CC50 (OVCAR-4; [12]): > 100 µM
- TGI (OVCAR-4; read-out: pTGI): > 100 µM
- GI50 (OVCAR-5): 1.7 µM
- CC50 (OVCAR-5; [12]): > 100 µM
- TGI (OVCAR-5; read-out: pTGI): > 100 µM
- GI50 (NCI/ADR-RES): 0.316 µM
- CC50 (NCI/ADR-RES; [12]): > 100 µM
- TGI (NCI/ADR-RES; read-out: pTGI): > 100 µM
- GI50 (RXF 393): 0.229 µM
- CC50 (RXF 393; [12]): > 100 µM
- TGI (RXF 393; read-out: pTGI (converted)): 0.589 µM
- GI50 (SN12C): 0.603 µM
- CC50 (SN12C; [12]): > 100 µM
- TGI (SN12C; read-out: pTGI): > 100 µM
- Activity (HL-60 [5]): Active
- growth inhibition (GI) (HL-60 [6]): Dose-dependent effect
- growth inhibition (GI) (HL-60 [7]): tde
- Activity (HL-60 [8]): Active
- Activity (HL-60 [9]): Active
- Activity (HL-60 [10]): 14.3%
- Activity (HL-60 [11]): 41.6%
